Compounds with a hit are over-represented: about 0.72% of the library has one in this group of screens.
mIAP act: mouse IAP activation; muIAP, CDP-Star luminescence, 30 min; active compounds read high; 1 = vehicle-only enzyme signal, 0 = enzyme-free wells; activation factor at 10 µM; 330,000 compounds, 0.24% hits; AID 2805;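 active = activation factor of at least 2 at 20 µM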
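also added = chemiluminescent substrate CDP-Star | test system = mouse IAP enzyme | signal = chemiluminescence readout | compound = DMSO-dissolved test compounds | incubation = 30 min at room temperature | benchmarks = DMSO wells, no-enzyme wells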
mIAP inh: blocks mouse intestinal alkaline phosphatase; purified mouse IAP, CDP-Star luminescence, 30 min; inhibition, % at 10 µM; AID 2806; 330,000 compounds, 0.2% hits;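 active = inhibition of at least 40% at 10 µM in the primary screen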;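 note: plate controls were DMSO with enzyme for no effect and no enzyme wells for full effect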
hIAP block: human IAP inhibition; P09923; purified IAP, CDP-Star luminescence, 30 min; inhibition, % at 10 µM; 330,000 compounds, 0.12% hits; AID 2544;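 active = inhibition reaching a set limit with compound at 10 µM in the primary screen, cut at about 35% in these data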;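 note: plate controls were DMSO wells with enzyme for no effect and no-enzyme buffer wells for full effect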
Target sequence (P09923 whole entry, looked up): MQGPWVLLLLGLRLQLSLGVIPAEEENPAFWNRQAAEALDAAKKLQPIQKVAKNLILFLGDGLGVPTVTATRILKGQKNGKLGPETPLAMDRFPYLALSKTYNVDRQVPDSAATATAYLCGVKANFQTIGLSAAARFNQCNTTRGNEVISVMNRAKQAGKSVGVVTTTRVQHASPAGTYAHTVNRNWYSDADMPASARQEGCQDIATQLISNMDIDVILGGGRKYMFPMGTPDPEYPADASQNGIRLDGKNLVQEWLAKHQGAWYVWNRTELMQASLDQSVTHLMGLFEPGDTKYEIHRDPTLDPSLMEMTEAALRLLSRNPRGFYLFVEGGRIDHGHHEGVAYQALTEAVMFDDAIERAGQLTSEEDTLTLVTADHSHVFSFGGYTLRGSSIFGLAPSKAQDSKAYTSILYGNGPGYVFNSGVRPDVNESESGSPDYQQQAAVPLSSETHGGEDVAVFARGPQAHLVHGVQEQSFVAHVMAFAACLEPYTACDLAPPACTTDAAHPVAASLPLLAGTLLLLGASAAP
bIAP inh: intestinal alkaline phosphatase (bovine) inhibition; inhibition, % at 20 µM; purified bovine IAP, CDP-star luminescence, 30 min; AID 1019; 190,000 tested, under 10 active;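 active = over 50% inhibition of intestinal alkaline phosphatase at 20 µM in the single-dose screen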
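Incubation: 30 min reaction at room temperature / Material: purified bovine intestinal alkaline phosphatase (IAP) enzyme / Input: enzyme at 1/65,000,000 dilution / Dosing: 20 µM single dose / Signal: CDP-star luminescence signal / Reagent: CDP-star chemiluminescent phosphatase substrate, 30 µM final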
bIAP activator: intestinal alkaline phosphatase (bovine) activation; purified bovine IAP, CDP-star luminescence, 30 min; active compounds read high; fold of DMSO-control signal, blank-subtracted; activation factor at 20 µM; 200,000 compounds, 0.17% hits;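 active = activation factor of 2 or more at 20 µM, a signal rise over negative controls twice the positive control's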
hIAP act: increases human intestinal alkaline phosphatase activity; activation factor at 10 µM; 330,000 compounds, 0.16% hits; purified human IAP, CDP-Star luminescence, 30 min; active compounds read high; 1 = vehicle-only enzyme, 0 = enzyme-free background; AID 2524; P09923;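 active = activation factor of the enzyme at least 2-fold when tested at 20 µM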
hIAP act conf: human IAP activation confirmation | shares compounds with hIAP act | purified IAP, CDP-Star luminescence, 30 min; active compounds read low | activation (%Activity, negative = activation), % at 8.3 µM | 880 compounds, 10% hits | AID 434926;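 active = at least twofold enzyme activation in any of six single-dose repeats, which the averaged readout prints as negative percent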
* = called active by the depositor; . = not tested or not shown.

SMILES	mIAP act	mIAP inh	hIAP block	bIAP inh	bIAP activator	hIAP act	hIAP act conf
O=[N+]([O-])c1cncc([N+](=O)[O-])c1Nc1cccc(O)c1	1	0	9	.	.	0.91	.
O=C1/C(=C\c2ccc(O)c(O)c2)SC(=S)N1Cc1ccccc1	0.67	33	55*	.	.	0.45	-89
O=C(/C=C/c1ccc(O)cc1)c1ccc(NC2=C(N3CCCCC3)C(=O)c3ccccc3C2=O)cc1	0.71	29	35*	35	0.6	0.65	0
Cc1ccc(-n2c(-c3cccnc3)n[nH]c2=S)c(C)c1	0.94	6	-200	14	0.9	3*	15
O=C(NCc1ccc2c(c1)OCO2)c1cc(-c2cc(Cl)ccc2O)n[nH]1	1.3	-28	-108	.	.	2.1*	18
CCOc1ccc(NC(=O)C(C)NS(=O)(=O)c2ccc(NC(C)=O)cc2)cc1 (stereo not drawn)	1	0	-1	6	0.9	1	.
Clc1ccc(-c2nc(-c3ccccn3)no2)cc1Cl	0.97	3	-110	10	0.9	2.1*	3
CCCN1C=CC(=CC=C(C#N)C#N)C=C1	0.7	30	11	.	.	0.89	.
O=C(Cn1c(=O)oc2ccccc21)N1CCN(S(=O)(=O)c2ccccc2)CC1	0.99	1	-4	.	.	1	.
CC(C)Cn1c(-c2ccccc2)nc(=S)c2c1CCCC2	0.91	9	-4	26	0.7	1	.
Cc1cc(C(=O)Nc2ccccc2Cl)c2ccccc2n1	1	-3	38*	.	.	0.62	6
O=C(CNC(=S)N(CCCN1CCOCC1)Cc1cccs1)NCCCN1CCOCC1	0.85	15	5	-10	1.1	0.95	.
CN(C)c1ccc(N=Nc2cccc3ccoc23)cc1	0.72	28	36*	.	.	0.64	-35
O=C(CC(=O)c1ccccc1)Nc1ccccc1	0.95	5	7	.	.	0.93	.
O=C(CN1CCN(S(=O)(=O)c2ccc3ccccc3c2)CC1)Nc1ccc2c(c1)CCC2	0.83	17	-104	12	0.9	2*	-3
Cc1cc(OCC(=O)N2CCN(c3ccccc3)CC2)c2c(C)cc(=O)oc2c1	0.93	7	39*	.	.	0.61	3
COc1ccc(-c2csc(C3=C(O)CN(CCCN4CCCC4=O)C3=N)n2)cc1OC	1	0	0	-26	1.3	1	.
O=C(COc1ccc(Cl)cc1Br)NCC(c1ccco1)N1CCCC1 (stereo not drawn)	0.92	8	6	.	.	0.94	.
Cc1ccc(NC(=O)CCC(=O)NNC(=S)Nc2ccc(F)cc2F)cc1C	1	0	-123	.	.	2.2*	7
O=C(Nc1ccc(Cl)cc1)c1nc[nH]c1C(=O)NCCCNC(=O)c1[nH]cnc1C(=O)Nc1ccc(Cl)cc1	0.85	15	-105	.	.	2.1*	1
CC(=O)n1cc(N(C(=O)CCl)c2ccc([N+](=O)[O-])cc2)c2ccccc21	0.95	5	-12	.	.	1.1	.
Cc1ccc(C)c(OCCC(=O)Nc2cc(S(=O)(=O)N3CCCCC3)ccc2C)c1	1.5	-48	1	.	.	0.99	.
O=C1CC(c2ccccc2)n2nc(NC(=O)c3ccccc3)nc2N1 (stereo not drawn)	0.97	3	4	6	0.9	0.96	.
O=C(O)c1cccc(CSc2n[nH]c(-c3ccc(Cl)cc3Cl)n2)c1	1	-2	40*	23	0.8	0.6	-18
CC1CCc2c(sc3nc(CN4CCN(S(=O)(=O)c5ccccc5[N+](=O)[O-])CC4)[nH]c(=O)c23)C1 (stereo not drawn)	0.86	14	-14	7	0.9	1.1	.
SMILES	mIAP act	mIAP inh	hIAP block	bIAP inh	bIAP activator	hIAP act	hIAP act conf
CN(CC(=O)Nc1ccc(F)cc1)C(=O)C1CC(=O)N(Cc2ccccc2)C1 (stereo not drawn)	1.1	-6	4	.	.	0.96	.
CC(=O)c1ccc(OCC(=O)OCc2cc(-c3ccco3)on2)cc1	1.1	-5	1	.	.	0.99	.
O=S(=O)(c1ccc(Br)s1)N1CCNCC1	1.1	-7	-2	.	.	1	.
NC(=S)NNC(=O)COc1ccccc1O	0.67	33	-115	.	.	2.1*	-3
CC(=O)Nc1ccc(S(=O)(=O)NCC2(N3CCOCC3)CCCCC2)cc1	0.94	6	-24	.	.	1.2	.
COc1c(-c2ccc(O)cc2)oc2cc(O)cc(O)c2c1=O	0.87	13	28	.	.	0.71	.
COc1ccc(N2CCN(C(=O)CSc3nnc4c5cc(C)ccc5n(C)c4n3)CC2)cc1	0.93	7	-160	7	0.9	2.6*	-69
COc1ccc(S(=O)(=O)N2CCN(CC(=O)c3ccc(O)c(O)c3)CC2)cc1	0.71	29	39*	.	.	0.61	-19
Cc1ccc(O)c(N/C=C/C(=O)c2ccc(F)cc2)c1	0.94	6	-185	.	.	2.8*	-120*
O=C(NCCOc1cccnc1)C1CCC(=O)N(Cc2ccccc2F)C1 (stereo not drawn)	1	-1	-16	.	.	1.2	.
COc1ccccc1NC(=O)NNC(=O)c1cc2ccccc2cc1O	0.89	11	-101	.	.	2*	-55
COc1cccc(C2c3c(-c4cc(Cl)c(C)cc4O)n[nH]c3C(=O)N2Cc2cccnc2)c1 (stereo not drawn)	1.2	-16	-137	-15	1.2	2.4*	-18
Cc1cccc(NC(=O)C2CC(=O)n3cnnc3S2)c1 (stereo not drawn)	0.91	9	-114	-1	1	2.1*	-12
C/C(=N\N(Cc1ccccc1)c1ccccc1)c1ccncc1	0.85	15	39*	43	0.6	0.61	-63
Cc1[nH]n(-c2nc(-c3ccccc3F)cc(=O)[nH]2)c(=O)c1CCO	0.88	12	72*	32	0.7	0.28	-40*
O=C(COc1ccccc1Br)Nc1ccc(S(=O)(=O)N2CCCC2)cc1	1.2	-25	-7	.	.	1.1	.
COc1cccc(/C=N/Nc2nc(-c3cccnc3)nc3ccccc23)c1	0.98	2	58*	.	.	0.42	0
Cc1ccc(NC(=O)C2CC(=O)n3c(nc4ccccc43)N2)cc1 (stereo not drawn)	2	-99	-68	-7	1.1	1.7	.
O=c1ccc2cc(O)c(O)cc2o1	0.61	39	40*	1	1	0.6	-18
N#CC(C#N)=NNc1ccc([N+](=O)[O-])cc1	0.66	34	35*	.	.	0.65	-62
CCCn1ccnc1SCC(=O)Nc1c(C)n(C)n(-c2ccccc2)c1=O	0.9	10	-1	.	.	1	.

Assay outcomes deposited in PubChem by Sanford-Burnham Center for Chemical Genomics.
